System: Fibroblast
Experiment: Multiplex assay against human fibroblast
Assay type: toxicity, cell-based
How it was run: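 Live cells were stained at seeding with Hoechst33342, BioTracker Green Microtubule Cytoskeleton Dye, MitoTracker Red and Annexin V Alexa Fluor 680. Following compound addition, they were imaged on a CQ1 microscope at 37°C and 5% CO2 and gated by CellPathfinder machine learning into Hoechst high-intensity objects or normal cells, with normal cells split into healthy, pyknosed or fragmented nuclei and pyknosed cells into mitotic or apoptotic. Tubulin, mitochondrial-mass and membrane-permeability phenotypes are per cents of healthy-nucleus cells.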

[1] = 12 h, 1 µM, compound concentration 1 uM, replicate 1
[2] = 12 h, 1 µM, compound concentration 1 uM, replicate 2
[3] = 12 h, 10 µM, compound concentration 10 uM, replicate 1
[4] = 12 h, 10 µM, compound concentration 10 uM, replicate 2
[5] = 24 h, 1 µM, compound concentration 1 uM, replicate 1
[6] = 24 h, 1 µM, compound concentration 1 uM, replicate 2
[7] = 24 h, 10 µM, compound concentration 10 uM, replicate 1
[8] = 24 h, 10 µM, compound concentration 10 uM, replicate 2
[9] = 48 h, 1 µM, compound concentration 1 uM, replicate 1
[10] = 48 h, 1 µM, compound concentration 1 uM, replicate 2
[11] = 48 h, 10 µM, compound concentration 10 uM, replicate 1
[12] = 48 h, 10 µM, compound concentration 10 uM, replicate 2

In the case of `CC(C)(O)CNc1ncc(-c2ccnc(Nc3ccnc(Cl)c3)n2)c(CC2CC2)n1`, the “Population Apoptotic (%)” value [1] was 59%, the “Population Fragmented Nuclei (%)” value [1] was 27% and the “Population Healthy Nuclei (%)” value [1] was 46%. For the same compound, the “Population Hoechst High Intensity Objects (%)” value [1] was 14%, the “Population Membrane Permeable-Phenotype (%)” value [1] was 35% and the “Population Mitochondria Different-Phenotype (%)” value [1] was 6%. The “Population Mitotic Cells (%)” value [1] was 40%, the “Population Normal (%)” value [1] was 85% and the “Population Pyknosed Nuclei (%)” value [1] was 25%. The “Population Tubulin-Different-Phenotype (%)” value [1] was 54%, the “Total Cell Count” value [1] was 121 and the “Population Apoptotic (%)” value [2] was 9%. For the same compound, the “Population Fragmented Nuclei (%)” value [2] was 9%, the “Population Healthy Nuclei (%)” value [2] was 78% and the “Population Hoechst High Intensity Objects (%)” value [2] was 5%. The “Population Membrane Permeable-Phenotype (%)” value [2] was 5%, the “Population Mitochondria Different-Phenotype (%)” value [2] was 17% and the “Population Mitotic Cells (%)” value [2] was 90%. The “Population Normal (%)” value [2] was 94%, the “Population Pyknosed Nuclei (%)” value [2] was 12% and the “Population Tubulin-Different-Phenotype (%)” value [2] was 14%. For the same compound, the “Total Cell Count” value [2] was 97, the “Population Apoptotic (%)” value [3] was 58% and the “Population Fragmented Nuclei (%)” value [3] was 32%. The “Population Healthy Nuclei (%)” value [3] was 24%, the “Population Hoechst High Intensity Objects (%)” value [3] was 7% and the “Population Membrane Permeable-Phenotype (%)” value [3] was 18%. For the same compound, the “Population Mitochondria Different-Phenotype (%)” value [3] was 45%, the “Population Mitotic Cells (%)” value [3] was 41% and the “Population Normal (%)” value [3] was 92%. The “Population Pyknosed Nuclei (%)” value [3] was 43%, the “Population Tubulin-Different-Phenotype (%)” value [3] was 90% and the “Total Cell Count” value [3] was 97. The “Population Apoptotic (%)” value [4] was 15%, the “Population Fragmented Nuclei (%)” value [4] was 10% and the “Population Healthy Nuclei (%)” value [4] was 64%. The “Population Membrane Permeable-Phenotype (%)” value [4] was 28%, the “Population Mitochondria Different-Phenotype (%)” value [4] was 96% and the “Population Mitotic Cells (%)” value [4] was 84%. For the same compound, the “Population Pyknosed Nuclei (%)” value [4] was 26%, the “Population Tubulin-Different-Phenotype (%)” value [4] was 100% and the “Total Cell Count” value [4] was 93. The “Population Apoptotic (%)” value [5] was 53%, the “Population Fragmented Nuclei (%)” value [5] was 35% and the “Population Healthy Nuclei (%)” value [5] was 51%. For the same compound, the “Population Hoechst High Intensity Objects (%)” value [5] was 10%, the “Population Membrane Permeable-Phenotype (%)” value [5] was 31% and the “Population Mitochondria Different-Phenotype (%)” value [5] was 0%. The “Population Mitotic Cells (%)” value [5] was 46%, the “Population Normal (%)” value [5] was 90% and the “Population Pyknosed Nuclei (%)” value [5] was 12%. The “Population Tubulin-Different-Phenotype (%)” value [5] was 53%, the “Total Cell Count” value [5] was 130 and the “Population Apoptotic (%)” value [6] was 20%. For the same compound, the “Population Fragmented Nuclei (%)” value [6] was 11%, the “Population Healthy Nuclei (%)” value [6] was 74% and the “Population Hoechst High Intensity Objects (%)” value [6] was 4%. The “Population Membrane Permeable-Phenotype (%)” value [6] was 10%, the “Population Mitochondria Different-Phenotype (%)” value [6] was 20% and the “Population Mitotic Cells (%)” value [6] was 80%. For the same compound, the “Population Normal (%)” value [6] was 95%, the “Population Pyknosed Nuclei (%)” value [6] was 15% and the “Population Tubulin-Different-Phenotype (%)” value [6] was 16%. For the same compound, the “Total Cell Count” value [6] was 136, the “Population Apoptotic (%)” value [7] was 63% and the “Population Fragmented Nuclei (%)” value [7] was 20%. The “Population Healthy Nuclei (%)” value [7] was 32%, the “Population Hoechst High Intensity Objects (%)” value [7] was 8% and the “Population Membrane Permeable-Phenotype (%)” value [7] was 28%. For the same compound, the “Population Mitochondria Different-Phenotype (%)” value [7] was 60%, the “Population Mitotic Cells (%)” value [7] was 36% and the “Population Normal (%)” value [7] was 91%. For the same compound, the “Population Pyknosed Nuclei (%)” value [7] was 47%, the “Population Tubulin-Different-Phenotype (%)” value [7] was 89% and the “Total Cell Count” value [7] was 95. The “Population Apoptotic (%)” value [8] was 47%, the “Population Fragmented Nuclei (%)” value [8] was 14% and the “Population Healthy Nuclei (%)” value [8] was 40%. For the same compound, the “Population Hoechst High Intensity Objects (%)” value [8] was 14%, the “Population Membrane Permeable-Phenotype (%)” value [8] was 47% and the “Population Mitochondria Different-Phenotype (%)” value [8] was 89%. For the same compound, the “Population Mitotic Cells (%)” value [8] was 52%, the “Population Normal (%)” value [8] was 85% and the “Population Pyknosed Nuclei (%)” value [8] was 44%. For the same compound, the “Population Tubulin-Different-Phenotype (%)” value [8] was 100%, the “Total Cell Count” value [8] was 105 and the “Population Apoptotic (%)” value [9] was 100%. For the same compound, the “Population Fragmented Nuclei (%)” value [9] was 51%, the “Population Healthy Nuclei (%)” value [9] was 46% and the “Population Hoechst High Intensity Objects (%)” value [9] was 18%. The “Population Membrane Permeable-Phenotype (%)” value [9] was 27%, the “Population Mitochondria Different-Phenotype (%)” value [9] was 3% and the “Population Mitotic Cells (%)” value [9] was 0%. For the same compound, the “Population Normal (%)” value [9] was 81%, the “Population Tubulin-Different-Phenotype (%)” value [9] was 24% and the “Total Cell Count” value [9] was 143. For the same compound, the “Population Apoptotic (%)” value [10] was 50%, the “Population Fragmented Nuclei (%)” value [10] was 18% and the “Population Healthy Nuclei (%)” value [10] was 78%. The “Population Hoechst High Intensity Objects (%)” value [10] was 10%, the “Population Membrane Permeable-Phenotype (%)” value [10] was 22% and the “Population Mitochondria Different-Phenotype (%)” value [10] was 1%. The “Population Mitotic Cells (%)” value [10] was 50%, the “Population Normal (%)” value [10] was 89% and the “Population Pyknosed Nuclei (%)” value [10] was 2%. The “Population Tubulin-Different-Phenotype (%)” value [10] was 40%, the “Total Cell Count” value [10] was 84 and the “Population Apoptotic (%)” value [11] was 54%. For the same compound, the “Population Fragmented Nuclei (%)” value [11] was 49%, the “Population Healthy Nuclei (%)” value [11] was 29% and the “Population Hoechst High Intensity Objects (%)” value [11] was 15%. For the same compound, the “Population Membrane Permeable-Phenotype (%)” value [11] was 12%, the “Population Mitochondria Different-Phenotype (%)” value [11] was 41% and the “Population Mitotic Cells (%)” value [11] was 45%. The “Population Normal (%)” value [11] was 84%, the “Population Pyknosed Nuclei (%)” value [11] was 21% and the “Population Tubulin-Different-Phenotype (%)” value [11] was 93%. For the same compound, the “Total Cell Count” value [11] was 123, the “Population Apoptotic (%)” value [12] was 29% and the “Population Fragmented Nuclei (%)” value [12] was 23%. The “Population Healthy Nuclei (%)” value [12] was 58%, the “Population Hoechst High Intensity Objects (%)” value [12] was 9% and the “Population Membrane Permeable-Phenotype (%)” value [12] was 7%. The “Population Mitochondria Different-Phenotype (%)” value [12] was 51%, the “Population Mitotic Cells (%)” value [12] was 70% and the “Population Normal (%)” value [12] was 90%. The “Population Pyknosed Nuclei (%)” value [12] was 17%, the “Population Tubulin-Different-Phenotype (%)” value [12] was 96% and the “Total Cell Count” value [12] was 106.

— ChEMBL document CHEMBL4689842, “EUbOPEN Chemogenomics Library wave 1” (2021)
